Consider twelve molecules from ChEMBL document CHEMBL2440107, “Quinazolino linked 4β-amidopodophyllotoxin conjugates regulate angiogenic pathway and control breast cancer cell proliferation” (Bioorg Med Chem, 2013).

SMILES strings stand for the structures. Calls of active or inactive are those of the source. No cut-off for these calls is given here.

For data set [1], the system named is MCF7. Briefly: Cell cycle arrest in human MCF7 cells assessed as accumulation at S phase at 4 uM after 24 hrs by propidium iodide staining-based flow cytometric analysis (reference value: 5%). In kind it is functional. (In flow cytometry, cells or beads pass a laser one at a time.)
Another data set relates to PANC-1. As to the kind of experiment: Cytotoxicity against human PANC1 cells assessed as cell viability at 0.5 to 32 uM after 24 hrs by MTT assay. The class given is functional, cell-based. The essentials:
(§1)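 Cells seeded at 10,000/well, incubated overnight, then exposed 24 h to 0.5–32 µM, etoposide as standard. MTT added, 2 h at 37 °C; formazan solubilised in extraction buffer, OD read at 570 nm; percent viability determined. Triplicates, Student t-test.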
A general note: Tetrazolium assays rely on reduction of a dye to a coloured formazan, in cell work by metabolically active cells.

Data set [2] deals with MCF7. Briefly: Antiinvasive activity in human MCF7 cells assessed as downregulation of alphaVbeta3 integrin protein expression at 4 uM after 24 hrs by Western blot analysis. The class given is functional, cell-based. (In general: A western blot detects proteins with antibodies after separation by electrophoresis.)
For data set [3], the system named is MCF7. As to the kind of experiment: Antimitotic activity in human MCF7 cells assessed as downregulation of Cdk1 protein expression at 4 uM after 24 hrs by Western blotting analysis. The class given is functional, cell-based.
Data set [4] deals with MCF7. As to the kind of experiment: Antiangiogenic activity in human MCF7 cells assessed as downregulation of phosphorylated ERK1/2 protein expression at 4 uM after 24 hrs by Western blotting analysis. The class given is functional, cell-based.
The subject of data set [5] is HUVEC. Briefly: Antiangiogenic activity in HUVEC assessed as inhibition of VEGF-A-induced tube formation at 1 uM after 6 hrs by inverted microscopic analysis. The class given is functional, cell-based. The conditions noted are these: Homo sapiens. The essentials: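 HUVEC (ECM medium, 5% FBS, 1% ECGS) seeded at 5×10^3 cells/well on EC matrix solidified at 37 °C, grown 12 h in endothelial growth media, then treated at 1 µM final for about 6 h. Tube formation examined by inverted microscopy. Etoposide as reference.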

The test system of data set [6] is MCF7. As to the kind of experiment: Antiangiogenic activity in human MCF7 cells assessed as downregulation of AKT phosphorylation at Ser473 at 4 uM after 24 hrs by Western blotting analysis. The class given is functional, cell-based.
For data set [7], the system named is MCF7. Briefly: Antiangiogenic activity in human MCF7 cells assessed as downregulation of VEGF-A protein expression at 4 uM after 24 hrs by Western blotting analysis. In kind it is functional, cell-based.
Data set [8] relates to MCF7. As to the kind of experiment: Antiangiogenic activity in human MCF7 cells assessed as upregulation of STAT1 protein expression at 4 uM after 24 hrs by Western blotting analysis. The class given is functional, cell-based.
The subject of data set [9] is MCF7. Briefly: Antiangiogenic activity in human MCF7 cells assessed as downregulation of STAT3 protein expression at 4 uM after 24 hrs by Western blotting analysis. In kind it is functional, cell-based.
The test system of data set [10] is MCF7. Briefly: Induction of apoptosis in human MCF7 cells assessed as upregulation of cytochrome-c protein expression in cytosol at 4 uM after 24 hrs by Western blotting analysis. The class given is functional, cell-based.
Data set [11] deals with MCF7. Briefly: Antiangiogenic activity in human MCF7 cells assessed as downregulation of ERK1/2 protein expression at 4 uM after 24 hrs by Western blotting analysis. In kind it is functional, cell-based.
Data set [12] has as its system MCF7. Briefly: Antimitotic activity in human MCF7 cells assessed as upregulation of cyclin B1 protein expression at 4 uM after 24 hrs by Western blotting analysis. The class given is functional, cell-based.
For data set [13], the system named is MCF7. Briefly: Induction of apoptosis in human MCF7 cells assessed as upregulation of caspase-9 protein expression at 4 uM after 24 hrs by Western blotting analysis. In kind it is functional, cell-based.
Data set [14] has as its system MCF7. As to the kind of experiment: Cell cycle arrest in human MCF7 cells assessed as accumulation at G0 phase at 4 uM after 24 hrs by propidium iodide staining-based flow cytometric analysis (reference value: 3%). In kind it is functional.
Data set [15] concerns MCF7. As to the kind of experiment: Cell cycle arrest in human MCF7 cells assessed as accumulation at G2/M phase at 4 uM after 24 hrs by propidium iodide staining-based flow cytometric analysis (reference value: 15%). In kind it is functional.
The next data set concerns MDA-MB-231. Briefly: Cytotoxicity against human MDA-MB-231 cells assessed as cell viability at 0.5 to 32 uM after 24 hrs by MTT assay. The class given is functional, cell-based. The method in brief:
as §1

Data set [16] relates to MCF7. Briefly: Antiangiogenic activity in human MCF7 cells assessed as effect on AKT1 protein expression at 4 uM after 24 hrs by Western blotting analysis. The class given is functional, cell-based.
The subject of data set [17] is HUVEC. Briefly: Cytotoxicity against HUVEC assessed as cell viability at 1 uM after 6 hrs by MTT assay. In kind it is cell-based. The conditions noted are these: human. The essentials:
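HUVEC at 10,000 cells/well exposed for 6 h across 0.5–32 µM; percent viability plotted, etoposide as standard. Triplicates, Student t-test.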

Data set [18] deals with MCF7. Briefly: Cytotoxicity against human MCF7 cells assessed as cell viability at 0.5 to 32 uM after 24 hrs by MTT assay. In kind it is functional, cell-based. The essentials:
as §1

Data set [19] concerns MCF7. Briefly: Cell cycle arrest in human MCF7 cells assessed as accumulation at G1 phase at 4 uM after 24 hrs by propidium iodide staining-based flow cytometric analysis (reference value: 77%). In kind it is functional.
Data set [20] deals with MCF7. Briefly: Antimitotic activity in human MCF7 cells assessed as upregulation of p53 protein expression at 4 uM after 24 hrs by Western blotting analysis. The class given is functional, cell-based.
Data set [21] relates to MCF7. Briefly: Disruption of mitochondrial membrane potential in human MCF7 cells at 4 uM after 24 hrs by JC-1 dye-based fluorescence assay. The class given is functional, cell-based. The method in brief: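 MCF-7 cells exposed 24 h at 4 µM, etoposide as reference, then stained with 2.5 µM JC-1 for 20 min at room temperature. Fluorescence imaging: red J-aggregates indicate intact potential, green monomers indicate loss, read as red-to-green shift.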

For the molecule `COc1cc([C@@H]2c3cc4c(cc3[C@@H](NC(=O)CCCCCOc3ccc5nc(C)n(-c6ccc(F)cc6)c(=O)c5c3)[C@H]3COC(=O)[C@H]23)OCO4)cc(OC)c1OC`, the Activity was 4% in the data set with MCF7 [1]; 14% in the data set with MCF7 [14]; 45% in the data set with MCF7 [15]; “Non-toxic” with HUVEC [17]; 37% in the data set with MCF7 [19]. In addition, the result with PANC-1, in the data set with MCF7 [2], in the data set with MCF7 [3], in the data set with MCF7 [4], in the data set on MCF7 [6] and in the data set with MCF7 [7] was Active. The result in the data set with MCF7 [8], with MCF7 [9], in the data set with MCF7 [10], with MCF7 [11], in the data set with MCF7 [12] and in the data set with MCF7 [13] was Active. Moreover, the outcome with MDA-MB-231, with MCF7 [18], in the data set on MCF7 [20] and in the data set with MCF7 [21] was Active. Further, the inhibition result with HUVEC [5] was “Active”. Further, the result with MCF7 [16] was inactive.

Turning to `COc1cc([C@@H]2c3cc4c(cc3[C@@H](NC(=O)CCCCCOc3ccc5nc(C)n(-c6cc(OC)c(OC)c(OC)c6)c(=O)c5c3)[C@H]3COC(=O)[C@H]23)OCO4)cc(OC)c1OC`, the Activity is reported as 5% with MCF7 [1], 7% in the data set on MCF7 [14], 39% with MCF7 [15] and 50% in the data set on MCF7 [19].

`COc1ccc(-n2c(C)nc3ccc(OCCCCC(=O)N[C@@H]4c5cc6c(cc5[C@@H](c5cc(OC)c(OC)c(OC)c5)[C@H]5C(=O)OC[C@@H]54)OCO6)cc3c2=O)cc1`: the Activity in the data set on MCF7 [1] is listed as 10%; in the data set with MCF7 [14] it was 7%; with MCF7 [15], 39%; in the data set with MCF7 [19], 44%.

For the molecule `COc1cc([C@@H]2c3cc4c(cc3[C@@H](NC(=O)CCCCOc3ccc5nc(C)n(-c6ccc([N+](=O)[O-])cc6)c(=O)c5c3)[C@H]3COC(=O)[C@H]23)OCO4)cc(OC)c1OC`, the Activity amounted to 5% in the data set with MCF7 [1], 5% in the data set on MCF7 [14], 40% with MCF7 [15] and 51% in the data set with MCF7 [19].

Take `COc1cc([C@@H]2c3cc4c(cc3[C@@H](NC(=O)CCCCCOc3ccc5nc(C)n(-c6ccc([N+](=O)[O-])cc6)c(=O)c5c3)[C@H]3COC(=O)[C@H]23)OCO4)cc(OC)c1OC`: the Activity was 5% in the data set with MCF7 [1]; 5% in the data set on MCF7 [14]; 41% in the data set on MCF7 [15]; “Non-toxic” in the data set with HUVEC [17]; 49% in the data set on MCF7 [19]. Further, the result in the data set with PANC-1, in the data set with MCF7 [2], in the data set with MCF7 [3], with MCF7 [4], with MCF7 [6] and with MCF7 [7] was Active. The outcome in the data set with MCF7 [8], in the data set on MCF7 [9], in the data set with MCF7 [10], in the data set on MCF7 [11], with MCF7 [12] and with MCF7 [13] was Active. Further, the outcome in the data set with MDA-MB-231, with MCF7 [18] and with MCF7 [20] was Active. Moreover, the outcome in the data set with MCF7 [16] was inactive.

On to `COc1cc([C@@H]2c3cc4c(cc3[C@@H](NC(=O)CCCCOc3ccc5nc(C)n(-c6cc(OC)c(OC)c(OC)c6)c(=O)c5c3)[C@H]3COC(=O)[C@H]23)OCO4)cc(OC)c1OC`, for which the Activity with MCF7 [1] amounted to 5%; in the data set on MCF7 [14], 10%; with MCF7 [15], 35%; with MCF7 [19], 51%.

In the case of `COc1cc([C@@H]2c3cc4c(cc3[C@@H](NC(=O)CCCCOc3ccc5nc(C)n(-c6ccc(Cl)c(Cl)c6)c(=O)c5c3)[C@H]3COC(=O)[C@H]23)OCO4)cc(OC)c1OC`, the Activity in the data set with MCF7 [1] is on record as 5%; with MCF7 [14], 12%; in the data set on MCF7 [15], 34%; in the data set on MCF7 [19] it was 49%.

Consider `COc1cc(OC)cc(-n2c(C)nc3ccc(OCCCCCC(=O)N[C@@H]4c5cc6c(cc5[C@@H](c5cc(OC)c(OC)c(OC)c5)[C@H]5C(=O)OC[C@@H]54)OCO6)cc3c2=O)c1`, for which the Activity in the data set with MCF7 [1] was 5%; with MCF7 [14], 9%; with MCF7 [15], 37%; in the data set with MCF7 [19], 49%.

As to `COc1cc([C@@H]2c3cc4c(cc3[C@@H](O[C@@H]3O[C@@H]5CO[C@@H](C)O[C@H]5[C@H](O)[C@H]3O)[C@H]3COC(=O)[C@H]23)OCO4)cc(OC)c1O` [ETOPOSIDE], the Activity in the data set with MCF7 [1] was 6%; in the data set with MCF7 [14], 9%; in the data set with MCF7 [15] it was 67%; with HUVEC [17], “Non-toxic”; in the data set on MCF7 [19], 18%. Also, the result in the data set with MCF7 [2], with MCF7 [10], in the data set with MCF7 [13] and in the data set with MCF7 [21] was Active.

Turning to `COc1cc([C@@H]2c3cc4c(cc3[C@@H](NC(=O)CCCCOc3ccc5nc(C)n(-c6ccc(F)cc6)c(=O)c5c3)[C@H]3COC(=O)[C@H]23)OCO4)cc(OC)c1OC`, the Activity in the data set on MCF7 [1] was found to be 5%; with MCF7 [14], 8%; in the data set on MCF7 [15] it was 38%; in the data set with MCF7 [19], 49%.

On to `COc1ccc(-n2c(C)nc3ccc(OCCCCCC(=O)N[C@@H]4c5cc6c(cc5[C@@H](c5cc(OC)c(OC)c(OC)c5)[C@H]5C(=O)OC[C@@H]54)OCO6)cc3c2=O)cc1`, for which the Activity is given as 4% in the data set with MCF7 [1]; 8% with MCF7 [14]; 41% in the data set with MCF7 [15]; “Non-toxic” in the data set with HUVEC [17]; 47% in the data set with MCF7 [19]. For the same molecule, the result with PANC-1, in the data set with MCF7 [2], in the data set with MCF7 [3], with MCF7 [4], in the data set on MCF7 [6] and with MCF7 [7] was Active. The outcome with MCF7 [8], in the data set on MCF7 [9], with MCF7 [10], in the data set with MCF7 [11], in the data set on MCF7 [12] and in the data set with MCF7 [13] was Active. Also, the outcome in the data set with MDA-MB-231, with MCF7 [18] and with MCF7 [20] was Active. Moreover, the outcome in the data set on MCF7 [16] was inactive.

Turning to `COc1cc(OC)cc(-n2c(C)nc3ccc(OCCCCC(=O)N[C@@H]4c5cc6c(cc5[C@@H](c5cc(OC)c(OC)c(OC)c5)[C@H]5C(=O)OC[C@@H]54)OCO6)cc3c2=O)c1`, the Activity in the data set with MCF7 [1] is given as 6%; in the data set with MCF7 [14], 6%; in the data set with MCF7 [15], 39%; with MCF7 [19], 49%.
